Test results from ChEMBL document CHEMBL4020840, “Synthesis and Biological Evaluation of Selenium-Containing 4-Anilinoquinazoline Derivatives as Novel Antimitotic Agents” (J Med Chem, 2018).
Active and inactive are the calls of the source. No cut-off for these calls is given here.

Key:
A549 [1] = assay: Cell cycle arrest in human A549 cells assessed as decrease in S phase at 4 nM up to 24 hrs by propidium iodide staining based flow cytometry; type: functional
Procedure, shortened: (§1)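 A549 seeded in six-well plates at 3 × 10⁵ cells/well and treated for 12 or 24 h; vehicle 0.01% DMSO. Cells fixed overnight in ice-cold 70% ethanol, treated with RNase A at 37 °C for 30 min, then stained with PI at 4 °C for 30 min. About 10 000 events acquired by flow cytometry at 488 nm; three experiments.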

A549 [2] = assay: Induction of apoptosis in human A549 cells assessed as upregulation of Bax level at 2 to 4 nM after 24 to 48 hrs by Western blot method; type: functional, cell-based
Procedure, shortened: (§2)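 A549 seeded in 60 mm dishes at 5 × 10⁵ cells and treated for 24 or 48 h. Lysed in RIPA buffer on ice for 30 min and spun at 12 500g. Protein measured by BCA; 40 μg run on 8−12% SDS−PAGE and moved to nitrocellulose. Blocked in 5% milk, primary antibodies at 4 °C overnight, HRP secondary 2 h, ECL detection.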

A549 [3] = assay: Cell cycle arrest in human A549 cells assessed as decrease in G1 phase at 4 nM up to 24 hrs by propidium iodide staining based flow cytometry; type: functional; procedure, shortened: as §1
A549 [4] = assay: Induction of apoptosis in human A549 cells assessed as upregulation of Bad level at 2 to 4 nM after 24 to 48 hrs by Western blot method; type: functional, cell-based; procedure, shortened: as §2
A549 [5] = assay: Cell cycle arrest in human A549 cells assessed as accumulation at G2/M phase up to 24 hrs by propidium iodide staining based flow cytometry; type: functional; procedure, shortened: as §1
Sus scrofa [6] = species: Sus scrofa; assay: Inhibition of porcine brain tubulin polymerization measured every 60 secs for 90 mins by DAPI staining based fluorescence assay
Procedure, shortened: (§3)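 Purified tubulin was tested in a kit assay. Final buffer: 80 mM PIPES sesquisodium (pH 6.9), 2.0 mM MgCl₂, 0.5 mM EGTA, 1 mM GTP, 10.2% glycerol. Compound (0.1–10 μM) was prewarmed at 37 °C for 1 min before tubulin was added. DAPI reporter fluorescence (ex 340 / em 410 nm) was read every 60 s for 90 min. Area under the curve gave percent inhibition versus control and the IC50.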

A549 [7] = assay: Induction of apoptosis in human A549 cells assessed as downregulation of Bcl2 level at 2 to 4 nM after 24 to 48 hrs by Western blot method; type: functional, cell-based; procedure, shortened: as §2
A549 [8] = assay: Antimigratory activity against human A549 cells assessed as suppression of wound healing at 4 nM after 24 hrs by phase contrast microscopic method; type: functional, cell-based
Procedure, shortened: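 Scratch wound assay: A549 plated at 5 × 10⁴ cells/dish and grown 24 h before scraping with a 10 μL tip. Medium then swapped to serum-free DMEM containing compound (4 nM) for 24 h. After a PBS wash, wound images taken at 0 and 24 h; at least three independent experiments.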

Sus scrofa [9] = species: Sus scrofa; assay: Inhibition of porcine brain tubulin polymerization at 7.5 uM measured every 60 secs for 90 mins by DAPI staining based fluorescence assay relative to control; procedure, shortened: as §3
A549 [10] = assay: Antitumor activity against human A549 cells xenografted in Balb/c mouse assessed as tumor growth inhibition at 2.5 mg/kg, ip treated once in 2 days for 10 days relative to control; type: functional; details: read-out: TGI
Procedure, shortened: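 Male BALB/c nude mice, 5 weeks old, 18−20 g. Right flank injected sc with 0.1 mL of 1 × 10⁷ cells/mL log-phase A549 in FBS-free DMEM. At ~100 mm³, randomised into groups of 5 and dosed ip every 2 days; vehicle controls got equal volume. Tumour volume (0.5 × length × width²) and body weight recorded every 2 days.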

## Cc1nc(N(C)c2ccc([Se]C#N)cc2)c2ccccc2n1 [listing 1 of 2 here]
A549 [1]
  Activity: Active
A549 [2]
  Activity: Active
A549 [3]
  Activity: Active
A549 [4]
  Activity: Active
A549 [5]
  Activity: Dose-dependent effect
Sus scrofa [6]
  inhibition: Dose-dependent effect
A549 [7]
  Activity: Active
A549 [8]
  Activity: Active

## COc1ccc(N(C)c2nc(C)nc3ccccc23)cc1
Sus scrofa [9]
  inhibition: 77.6%
A549 [8]
  Activity: Active

## C[Se]c1ccc(N(C)c2nc(C)nc3ccccc23)cc1F
A549 [10]
  inhibition in vivo at 2.5 mg/kg: 77.2%

## Cc1nc(N(C)c2ccc([Se]C#N)cc2)c2ccccc2n1 [listing 2 of 2 here]
A549 [10]
  inhibition in vivo at 2.5 mg/kg: 69.8%
